Assay results collected from several papers.
Compare with care: the assays were run in different laboratories.
Target: Serine/threonine-protein kinase D2 (PRKD2, Homo sapiens, UniProt Q9BZL6)
One construct used (Q9BZL6 1-878): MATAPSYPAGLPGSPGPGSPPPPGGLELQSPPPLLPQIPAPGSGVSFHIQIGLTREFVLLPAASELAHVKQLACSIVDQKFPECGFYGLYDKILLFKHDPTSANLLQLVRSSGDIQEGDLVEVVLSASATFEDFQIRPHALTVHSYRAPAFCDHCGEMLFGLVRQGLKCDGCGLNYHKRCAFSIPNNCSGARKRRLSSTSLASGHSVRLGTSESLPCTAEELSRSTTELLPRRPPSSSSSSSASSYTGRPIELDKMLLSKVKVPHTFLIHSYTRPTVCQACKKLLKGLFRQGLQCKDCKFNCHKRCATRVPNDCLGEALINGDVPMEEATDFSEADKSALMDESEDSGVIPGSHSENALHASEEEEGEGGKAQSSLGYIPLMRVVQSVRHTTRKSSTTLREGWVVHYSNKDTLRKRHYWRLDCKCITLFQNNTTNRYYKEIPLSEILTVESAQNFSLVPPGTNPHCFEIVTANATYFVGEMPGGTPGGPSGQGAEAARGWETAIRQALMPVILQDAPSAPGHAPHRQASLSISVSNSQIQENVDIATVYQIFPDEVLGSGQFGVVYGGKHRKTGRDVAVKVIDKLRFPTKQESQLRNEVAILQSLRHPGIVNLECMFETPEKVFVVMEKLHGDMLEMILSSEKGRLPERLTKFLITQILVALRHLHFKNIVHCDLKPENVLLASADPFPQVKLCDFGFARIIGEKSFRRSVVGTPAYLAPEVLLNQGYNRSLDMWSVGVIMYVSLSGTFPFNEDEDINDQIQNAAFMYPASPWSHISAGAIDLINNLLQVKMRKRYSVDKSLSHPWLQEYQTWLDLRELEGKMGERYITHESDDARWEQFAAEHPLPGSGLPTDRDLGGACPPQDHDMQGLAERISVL

SMILES | read-out | mode | method | tested at | measurement | result
Cn1cc(-c2cccc(N3CCc4c(sc5c4CC(C)(C)C5)C3=O)c2CO)cc(Nc2ccncn2)c1=O | enzyme activity | inhibitor | – | 1 µM | inhibition | 0%
COc1cc(Nc2ncc(F)c(Nc3ccc4c(n3)NC(=O)C(C)(C)O4)n2)cc(OC)c1OC | binding | – | – | 10 µM | inhibition | 0%
Cn1cc(-c2cc(F)cc(N3CCn4c(cc5c4CCCC5)C3=O)c2CO)cc(Nc2ccc(N3CCN(C4COC4)CC3)cn2)c1=O | enzyme activity | inhibitor | – | 0.1 µM | inhibition | 11%
Cn1cncc1[C@](O)(COc1ccc(C#N)cc1-c1ccc(OC(F)(F)F)cc1)c1ccc(C#N)cc1 | cell-free assay | – | competition with immobilised ligand | 1 µM | remaining binding | 84%
O=c1[nH]c2ccccc2n1C1CCN(Cc2ccc(-c3[nH]c4cc5ncnc5cc4nc3-c3ccccc3)cc2)CC1 | cell-free assay | – | – | 0.5 µM | remaining signal | 109%
Nc1ncc(-c2nc(N3CCOCC3)nc(N3CCOCC3)n2)c(C(F)F)n1 | binding | – | competition with immobilised ligand | 10 µM | remaining binding | 99%
COc1ncccc1-c1cnn2ccc(N3CCN(C(=O)OC(C)C)CC3)nc12 | binding | – | competition with immobilised ligand | 1 µM | remaining binding | 100%
CC(C)(C)c1cc(C=C(C#N)C#N)cc(Br)c1O | enzyme activity | inhibitor | – | 0.5 µM | remaining activity | 108%
Cc1nn(C)cc1-c1nc2c(N3CCN(Cc4ccc(Cl)cc4)CC3)c(Cl)cnc2[nH]1 | binding | – | competition with immobilised ligand | 1 µM | remaining binding | 100%
